Measurements taken from paper PMC3483880 (Pure and applied chemistry. Chimie pure et appliquee, 2012).
Values after ≈ are worked out from the molar mass of the structure shown. “Also recorded” adds a separate entry of the source. Where two headings read alike, the source gives them in different places.

Columns and labels:
[1] = target: Leishmania DNA topoisomerase IB enzyme (LdTopIB) (Leishmania donovani, UniProt A0A3Q8IHS4+Q8WQM6); test: Inhibition of the relaxation activity of recombinant LdTopIB; type: biochemical; settings: plasmid DNA relaxation assay
In short: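 One unit of recombinant Leishmania donovani TopIB was incubated with negatively supercoiled pHOT plasmid DNA for 30 min at 37 °C, with test compound at 3.1–150 or 3.125–100 µM. A DMSO lane served as control. Reactions were stopped with 1% SDS plus 6.1 µg proteinase K. Products were separated on agarose gel and stained with ethidium bromide to score supercoiled, nicked and relaxed topoisomer bands.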

[2] = test system: human TopIB (hTopIB); test: Inhibition of the relaxation activity of human TopIB; type: biochemical; settings: 3.125−100 μM acid 1, 30 min at 37°C
In short: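 Human TopIB relaxed supercoiled pHOT plasmid DNA alongside recombinant LdTopIB, with test compound at 3.125–100 µM and a DMSO vehicle lane. Reactions stopped with 1% SDS plus 6.1 µg proteinase K. Products resolved on agarose gel and stained with ethidium bromide. Supercoiled, nicked and relaxed topoisomer bands scored against a DNA-only lane (0.2 µg plasmid).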

[3] = test system: Leishmania donovani promastigotes; test: Antiprotozoal activity; type: cell-based; settings: for EC50: read-out: L. donovani promastigotes (EC50)
[4] = test system: Murine macrophages; test: Toxicity towards murine macrophages; type: cell-based; settings: for IC50: read-out: Murine macrophages (IC50)
[5] = test system: L. donovani promastigotes; settings: at 100 μg/mL; cited from earlier work
[6] = test system: Leishmania donovani promastigotes; settings: earlier work; cited from earlier work
[7] = test system: L. donovani; settings: cited from earlier work

SMILES: CCCCCCCCCC/C=C\CCCC(OC)C(=O)O (racemic) [Acid 1, (±)-2-methoxy-6Z-heptadecenoic acid]
- Inhibition of LdTopIB (in words) [1]: able to inhibit LdTopIB
- Inhibition of hTopIB (in words) [2]: not effective against hTopIB
- Effectiveness against L. donovani promastigotes (in words) [3]: not effective against L. donovani promastigotes
- EC50 [3]: 404 ± 11.9 µM
- IC50 [4]: 484 ± 15.8 µM

SMILES: CCCCCCCCCCC#CCCCC(OC)C(=O)O (racemic) [Acid 2, (±)-2-methoxy-6-heptadecynoic acid]
- Inhibition of LdTopIB (in words) [1]: inhibit LdTopIB
- EC50 [3]: 74 ± 17.1 µM
- Toxicity towards murine macrophages (in words) [4]: did not display toxicity towards murine macrophages
- IC50 [4]: > 700 µM

SMILES: CCCCCCCCCCCCCCCC(OC)C(=O)O (racemic) [Acid 3, (±)-2-methoxyheptadecanoic acid]
- Inhibition of LdTopIB (in words) [1]: did not inhibit LdTopIB; also recorded: do not inhibit the enzyme; also recorded: not inhibiting the enzyme
- Effectiveness against L. donovani promastigotes (in words) [3]: not effective at all against the parasite
- EC50 [3]: > 1000 µM
- IC50 [4]: > 1000 µM

SMILES: CCCCCCCCCCC#CCCCCC(=O)O [6-heptadecynoic, 6-heptadecynoic acid]
- EC50 ([3]; Leishmania donovani): 25.1 ± 1.4 µM
- Toxicity towards murine macrophages (in words) [4]: considerable toxicity towards murine macrophages
- IC50 ([4]; Mus musculus, Macrophage): 21.3 ± 0.9 µM

SMILES: CCCCCCCCCC/C=C\CCCCC(=O)O [6Z-heptadecenoic, 6Z-heptadecenoic acid]
- Effectiveness against L. donovani promastigotes (in words) [3]: not effective against L. donovani promastigotes
- EC50 [3]: > 100 µM
- IC50 [4]: 44.4 ± 1.6 µM

SMILES: CCCCCCCCCCCCCCCCOP(=O)([O-])OCC[N+](C)(C)C [miltefosine]
- EC50 ([3]; Leishmania donovani): 0.8 ± 0.1 µM
- IC50 ([4]; Mus musculus, Macrophage): 1.9 ± 0.4 µM

SMILES: CCCCCCCCCC(=O)O [n-decanoic acid]
- Effect on motility of L. donovani promastigotes [5]: inhibited the motility

SMILES: CCCCCCCCCCCC(=O)O [n-dodecanoic acid]
- Effect on motility of L. donovani promastigotes [5]: inhibited the motility

SMILES: CCCCCCCCCCCCCCCCCCCC(=O)O [n-eicosanoic acid]
- Effectiveness towards L. donovani promastigotes (in words) [6]: not effective at all

SMILES: CCCCCCCCCCCCCCCCC(=O)O [n-heptadecanoic, n-heptadecanoic acid]
- Effectiveness against L. donovani promastigotes (in words) [3]: not effective at all against the parasite
- EC50 [3]: > 100 µM
- IC50 [4]: 52.6 ± 7.5 µM
- Effectiveness towards L. donovani promastigotes (in words) [6]: not effective at all

SMILES: CCCCCCCCCCCCCCCC(=O)O [n-hexadecanoic acid]
- Effect on motility of L. donovani promastigotes [5]: inhibited the motility

SMILES: CCCCCCCCCCCCCCCCCC(=O)O [n-octadecanoic acid]
- MIC against L. donovani [7]: 1390 µM (≈ 395 µg/mL)

SMILES: CCCCCCCC/C=C\CCCCCCCC(=O)O [oleic acid]
- MIC against L. donovani [7]: 90 µM (≈ 25.4 µg/mL)
- Effect on motility of L. donovani promastigotes [5]: no effect
